Compound activity from PubChem BioAssay.
S1P3 antagonist – blocks the human S1P3 receptor; Q99500; CHO S1P3 NFAT-BLA reporter, FRET fluorescence, antagonist mode; inhibition, % at 4.98 µM; 170,000 compounds, 0.27% hits; AID 485;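 active = inhibition above the plate cutoff, the mean inhibition of test wells on that plate plus 3 SD, cut at about 28% in these data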;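 also: cells challenged with S1P at its EC80 of 0.8 µM; blue over green emission ratio from cleaved BLA substrate after 4 h stimulation; 0% = S1P-stimulated wells and 100% = unstimulated DMSO-only wells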
Mdm2 ligase inh – inhibitors of human Mdm2 E3 ubiquitin ligase. Q00987. cell-based MDM2 ubiquitination luciferase reporter, 2 h; 0 = plate control, 100 = twice control, blank-subtracted. signal enhancement, % at 5 µM. 210,000 compounds, 0.11% hits. AID 1230;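 active = signal enhancement of 30% or more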;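 also: luminescence tracks abundance of the self-degrading MDM2-luciferase fusion protein; higher signal means inhibition of MDM2 E3 ligase activity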
Target sequence (Q00987 whole entry, looked up, the tested form may be a part): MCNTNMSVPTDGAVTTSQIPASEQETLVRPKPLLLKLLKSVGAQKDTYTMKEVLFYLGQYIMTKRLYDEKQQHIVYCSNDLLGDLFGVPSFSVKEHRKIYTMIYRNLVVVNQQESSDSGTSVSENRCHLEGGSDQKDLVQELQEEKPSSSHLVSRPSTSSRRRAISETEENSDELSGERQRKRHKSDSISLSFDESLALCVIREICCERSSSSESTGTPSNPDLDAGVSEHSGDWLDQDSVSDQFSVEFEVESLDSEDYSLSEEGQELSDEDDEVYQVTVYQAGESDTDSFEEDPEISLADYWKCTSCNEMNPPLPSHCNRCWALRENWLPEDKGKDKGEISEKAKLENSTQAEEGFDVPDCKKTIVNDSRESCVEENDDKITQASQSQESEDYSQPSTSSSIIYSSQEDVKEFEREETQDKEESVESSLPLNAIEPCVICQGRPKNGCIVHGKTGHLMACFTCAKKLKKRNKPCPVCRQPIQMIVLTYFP
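Material: stable MDM2–luciferase fusion reporter cells / Quantity: 2000 cells/well / Dosing: single 5 µM compound dose, 0.2% final DMSO / Buffer or medium: DMEM / Schedule: 4 h cell settling then 2 h compound exposure, 37 °C / Detection: luminescence with SteadyLite reagent, 15 min at room temperature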
S1P4 agonist – agonists of human S1P4 receptor. O95977. S1P4-expressing cell line, agonist reporter assay. activation, % at 4.98 µM. 220,000 compounds, 0.35% hits; in the data active = activation above about 11%;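 also: 0% = DMSO vehicle and 100% = reference agonist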
S1P4 antag – blocks the human S1P4 receptor; O95977; S1P4-expressing cells, antagonist mode, reporter read-out; inhibition, % at 4.98 µM; 220,000 compounds, 0.26% hits; AID 1510; in the data active = inhibition above about 29%;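 also: 0% = wells stimulated with agonist and 100% = vehicle wells without agonist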
Lmaj promast – reduces viability of Leishmania major promastigotes | resazurin fluorescence viability | inhibition, % at 10 µM | 200,000 compounds, 9% hits | AID 1063; in the data active = inhibition above about 50%;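 also: promastigotes grown with compound for 44 hours at 28 °C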
Starred values were filed as active, the others as inactive; x = no result given. The sample as a whole holds a higher share of hits than the screen did.

SMILES	S1P3 antagonist	Mdm2 ligase inh	S1P4 agonist	S1P4 antag	Lmaj promast
CCc1ccccc1NC(=O)c1ccc(NCCc2ccccc2)c([N+](=O)[O-])c1	-1	-11	-1	0	67*
C=CCSc1nnc(CNC(=O)c2ccc(Cl)cc2)n1CC	-10	-6	0	0	0
CCc1cccc(OCCn2ccnc2)c1	-6	-1	-2	-5	40
CCN1CCN(CCOc2ccccc2-c2ccccc2)CC1	-16	-12	-1	-11	91*
O=C(Nc1ccc(Cl)c([N+](=O)[O-])c1)c1cnccn1	-7	-8	0	4	83*
COc1ccccc1N1CCc2c(C)nc3c(OC)cccc3c21	x	-15	-3	-7	89*
CCOc1ccccc1C1CC(=O)Nc2cc3c(cc21)OCCO3 (stereo unspecified)	27	-19	2	-4	17
COc1ccc(CC(=O)N2CCc3cc(OC)c(OC)cc3C2O)cc1OC (stereo unspecified)	9	x	-1	-2	x
CCn1nc(C)c(NC(=O)/C=C/c2cnn(C)c2)c1C	x	-25	-1	-6	-6
OC1(c2ccc(F)cc2)CCN(Cc2nnnn2Cc2cccs2)CC1	5	-52	0	-8	1
COc1ccc(Nc2ccnc3ccccc23)cc1	15	-37	2	-16	101*
CC1CCC(N(CCCN)Cc2ccco2)CC1C (stereo unspecified)	-4	-12	5	8	22
CC1CCC2(CC1)N=C(N)Nc1nc3ccccc3n12 (stereo unspecified)	x	-17	1	-1	19
COc1ccc(C(=O)NCc2ccc3c(c2)CCO3)cc1	9	-3	2	0	x
CC1CCN(C2(O)C(=O)Nc3ccc(Br)cc32)CC1 (stereo unspecified)	16	-92	-3	9	1
CSc1cccc(NS(=O)(=O)c2ccc(F)cc2)c1	7	-14	0	-1	55*
Cc1nn(-c2ccccc2)c(Cl)c1/C=C/C(=O)c1ccccc1	x	-17	-2	6	69*
OCC1(Cc2ccccc2C(F)(F)F)CCN(Cc2ccc3c(c2)CCO3)CC1	-13	-9	0	3	90*
C[C@H](O)CC1=C[C@H](O)[C@@H](C)OC1=O	3	1	-1	-8	-11
Cc1ccc(-c2nnc(CSc3nnc(COc4ccccc4)n3-c3ccccc3)o2)cc1	18	-19	-5	-10	41
CCNC(=S)N1CCN(C(=O)C(Cc2ccccc2)NC(C)=O)CC1 (stereo unspecified)	-28	6	0	-16	-3
CCN(CC)C(=O)C1=C(C)Nc2ncnn2C1c1cccnc1 (stereo unspecified)	-11	-8	2	-23	-7
O=C(N/N=C/c1ccc(N2CCCCC2)o1)c1ccccc1[N+](=O)[O-]	18	8	2	-10	-3
O=C(CN(Cc1ccccc1F)S(=O)(=O)c1ccc(Cl)cc1)NCCCO	-7	-19	3	6	-6
COCCNCCCCOc1ccc(Br)cc1C	-3	-11	-2	6	100*
SMILES	S1P3 antagonist	Mdm2 ligase inh	S1P4 agonist	S1P4 antag	Lmaj promast
CN(C)S(=O)(=O)c1ccc(C(=O)Nc2nnc(SCc3cccc(F)c3)s2)cc1	-2	-8	1	-6	52*
CCC(=O)N1CCN(c2nc(-c3ccccc3)c3c(c2C#N)CCCC3)CC1	x	-12	0	-4	76*
c1ccc(CNc2c3c(nc4ncnn24)CCC3)cc1	-12	x	0	-10	x
COc1ccc(C2NC(c3ccc(OC)cc3)C(c3ccccc3)C(=O)C2c2ccccc2)cc1 (stereo unspecified)	6	-10	-2	-4	98*
S=C(NCc1ccc2c(c1)OCO2)NCc1ccc2c(c1)OCO2	-17	1	-1	-4	7
CC1=NN(C(N)=S)C(=O)C1N=Nc1ccc(O)cc1 (stereo unspecified)	-15	-6	1	-2	58*
COc1ccc(OC)c(NC=C2C(=O)OC(C)(C)OC2=O)c1	-14	-6	0	-8	-1
O=C(N/N=C/c1cccc(OC(=O)N2CCOCC2)c1)c1cccs1	-15	x	-2	-11	-4
O=C(/C=C/c1cccnc1)/C=C/c1cccnc1	-3	39*	0	98*	x
CCOc1ccc(CNC(=O)c2ccc(Sc3ccc(Cl)cc3)c(NC(C)=O)c2)cc1	3	7	0	-12	95*
CC(=O)N1c2ccccc2C2(O)N=C(C)SC12 (stereo unspecified)	-8	2	1	2	13
O=C(CCCn1cnc([N+](=O)[O-])n1)Nc1cc(Cl)ccc1O	-21	1	1	1	72*
Cc1cc(NC(=O)COC(=O)CCNS(=O)(=O)c2c(Cl)cccc2Cl)no1	-7	-16	1	-7	-8
Cc1cc(C(=O)N/N=C/c2cc(Br)cc(Br)c2OC(=O)c2cccc(F)c2)n[nH]1	-13	-18	1	-4	98*
CCOc1cc(CNCC(C)C)c(Cl)cc1OCC(=O)Nc1ccccc1	4	x	0	-9	82*
CCCc1nc(SCC(=O)c2ccc(F)cc2)c2ccccc2n1	4	-11	3	13	18
CC(C)Oc1ccc(C(CC(=O)N(C)CCC#N)c2ccc(F)cc2)cc1 (stereo unspecified)	3	-1	0	-5	53*
CCc1ccc(N=c2c([N+](=O)[O-])nn(-c3ccccc3)n2O)cc1	x	-39	-1	-22	88*
CC(C)=CCCC(C)CN1CCC(O)CC1 (stereo unspecified)	2	-2	0	3	13
Cc1ccc(-n2c(C)cc(C(=O)CSc3n[nH]c(N)n3)c2C)cc1	x	-16	1	-1	95*
CCOc1ccc(N2CC(C(=O)NC3=NCCS3)CC2=O)cc1 (stereo unspecified)	-12	-6	-1	-2	-8
Cc1cccc(N2CCN(C(c3cccs3)c3nnnn3C(C)(C)C)CC2)c1C (stereo unspecified)	x	-23	1	-4	76*
COc1ccc(-c2nc(C#N)c(NCc3cccnc3)o2)cc1OC	x	-13	-1	8	96*
CCCC1C(c2ccc(OC)cc2)C(C#N)(C#N)C2(C#N)CC1(N)NC2=O (stereo unspecified)	x	1	1	-30	-4
CC(C)C(NS(=O)(=O)c1cccc2nsnc12)C(=O)Nc1nccs1 (stereo unspecified)	-6	-4	0	7	x
CC1CCN(c2nc3ccccc3nc2C(C#N)C(=O)OC2CCCCC2)CC1 (stereo unspecified)	-17	-17	1	-24	37
COc1cccc(-c2nnc(NC(=O)c3cccc(F)c3)o2)c1	-10	-8	x	x	x
